Reference: ChEMBL document CHEMBL2150851, “Selective nitrile inhibitors to modulate the proteolytic synergism of cathepsins S and F” (J Med Chem, 2012)

Tests used:
Cathepsin B [1] = target: T1, Cathepsin B (Homo sapiens, UniProt P07858); test: Inhibition of human cathepsin B using Z-Arg-Arg-pNA as substrate by spectrophotometric analysis; details: TDE = time-dependent effect
Method in brief: (§1)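 Human enzyme activity was followed with a chromogenic or fluorogenic peptide substrate, in duplicate experiments at five or more inhibitor concentrations. Mean steady-state rates were plotted against inhibitor concentration and fitted by nonlinear regression to give IC50. IC50 was then corrected to zero substrate concentration to give Ki. Standard errors of the regression are reported.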

[2] = target: T2, Cathepsin K (Homo sapiens) (UniProt P43235); test: Inhibition of human cathepsin K using Z-Leu-Arg-AMC as substrate by fluorimetric analysis; details: TDE = time-dependent effect; method in brief: as §1
T2 sequence (whole entry): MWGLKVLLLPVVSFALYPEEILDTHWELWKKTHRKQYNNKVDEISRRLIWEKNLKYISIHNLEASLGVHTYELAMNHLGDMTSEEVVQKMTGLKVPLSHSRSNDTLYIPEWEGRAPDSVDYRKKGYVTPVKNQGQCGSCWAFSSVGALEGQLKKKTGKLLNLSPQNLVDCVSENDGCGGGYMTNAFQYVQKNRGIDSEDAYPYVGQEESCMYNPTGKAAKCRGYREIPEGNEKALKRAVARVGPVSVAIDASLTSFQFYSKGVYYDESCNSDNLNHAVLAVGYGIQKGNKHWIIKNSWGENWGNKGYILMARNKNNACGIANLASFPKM

Cathepsin F [3] = target: T3, Cathepsin F (Homo sapiens, UniProt Q9UBX1); test: Inhibition of human recombinant cathepsin F using Z-Phe-Arg-AMC as substrate by fluorimetric analysis; method in brief: as §1
T3 sequence (Q9UBX1 whole entry): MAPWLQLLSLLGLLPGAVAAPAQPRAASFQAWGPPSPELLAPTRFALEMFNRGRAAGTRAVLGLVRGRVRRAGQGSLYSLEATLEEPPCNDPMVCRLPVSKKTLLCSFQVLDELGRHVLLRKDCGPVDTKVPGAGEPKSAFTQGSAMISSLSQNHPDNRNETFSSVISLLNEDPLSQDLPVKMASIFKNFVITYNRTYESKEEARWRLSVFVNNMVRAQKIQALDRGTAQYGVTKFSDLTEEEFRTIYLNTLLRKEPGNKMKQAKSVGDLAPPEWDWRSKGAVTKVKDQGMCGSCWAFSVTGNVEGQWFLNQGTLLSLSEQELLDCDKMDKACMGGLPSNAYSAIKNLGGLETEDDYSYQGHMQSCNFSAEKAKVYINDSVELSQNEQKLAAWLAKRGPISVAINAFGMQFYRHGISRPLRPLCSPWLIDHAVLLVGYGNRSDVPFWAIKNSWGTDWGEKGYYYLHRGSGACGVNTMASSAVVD

Cathepsin K [4] = target: T4, Cathepsin K (Homo sapiens, UniProt P43235); test: Inhibition of human cathepsin K using Z-Leu-Arg-AMC as substrate after 80 mins by fluorimetric analysis
T4 sequence (P43235 whole entry): T2 sequence (whole entry)

Procathepsin L [5] = target: T5, Procathepsin L (Homo sapiens, UniProt P07711); test: Inhibition of human cathepsin L using Z-Phe-Arg-pNA as substrate by spectrophotometric analysis; details: TDE = time-dependent effect; method in brief: as §1
Target sequence in this assay (P07711 114-333 limits assumed): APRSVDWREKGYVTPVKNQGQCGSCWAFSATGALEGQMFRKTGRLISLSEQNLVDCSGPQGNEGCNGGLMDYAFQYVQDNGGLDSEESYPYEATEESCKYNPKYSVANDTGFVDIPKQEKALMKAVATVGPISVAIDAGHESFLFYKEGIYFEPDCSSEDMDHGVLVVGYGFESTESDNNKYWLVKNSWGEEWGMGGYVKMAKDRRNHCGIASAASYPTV

Cathepsin S [6] = target: T6, Cathepsin S (Homo sapiens, UniProt P25774); test: Inhibition of human cathepsin S using Z-Phe-Val-Arg-pNA as substrate after 80 mins by spectrophotometric analysis
Cathepsin B [7] = target: T1, Cathepsin B; test: Inhibition of human cathepsin B using Z-Arg-Arg-pNA as substrate after 80 mins by spectrophotometric analysis
Procathepsin L [8] = target: T5, Procathepsin L; test: Inhibition of human cathepsin L using Z-Phe-Arg-pNA as substrate after 80 mins by spectrophotometric analysis
Target sequence in this assay (P07711 whole entry): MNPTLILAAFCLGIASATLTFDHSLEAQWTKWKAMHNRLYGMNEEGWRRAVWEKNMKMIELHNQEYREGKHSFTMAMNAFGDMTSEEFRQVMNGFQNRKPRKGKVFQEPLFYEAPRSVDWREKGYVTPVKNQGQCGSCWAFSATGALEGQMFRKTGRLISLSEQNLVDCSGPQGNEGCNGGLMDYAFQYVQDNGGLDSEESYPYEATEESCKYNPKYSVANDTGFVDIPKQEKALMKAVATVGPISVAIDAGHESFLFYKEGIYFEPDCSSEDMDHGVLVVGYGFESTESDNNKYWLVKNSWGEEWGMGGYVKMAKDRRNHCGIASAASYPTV

Procathepsin L [9] = target: T5, Procathepsin L; test: Inhibition of human cathepsin L using Z-Phe-Arg-pNA as substrate after 10 mins by spectrophotometric analysis
Target sequence in this assay (P07711 whole entry): as above

Cathepsin F [10] = target: T3, Cathepsin F; test: Inhibition of human recombinant cathepsin F using Z-Phe-Arg-AMC as substrate after 8 min by fluorimetric analysis
Cathepsin S [11] = target: T6, Cathepsin S; test: Inhibition of human cathepsin S using Z-Phe-Val-Arg-pNA as substrate after 10 mins by spectrophotometric analysis
Cathepsin B [12] = target: T1, Cathepsin B; test: Inhibition of human cathepsin B using Z-Arg-Arg-pNA as substrate after 10 mins by spectrophotometric analysis
Cathepsin K [13] = target: T4, Cathepsin K; test: Inhibition of human cathepsin K using Z-Leu-Arg-AMC as substrate after 10 mins by fluorimetric analysis

T6 sequence (P25774 whole entry): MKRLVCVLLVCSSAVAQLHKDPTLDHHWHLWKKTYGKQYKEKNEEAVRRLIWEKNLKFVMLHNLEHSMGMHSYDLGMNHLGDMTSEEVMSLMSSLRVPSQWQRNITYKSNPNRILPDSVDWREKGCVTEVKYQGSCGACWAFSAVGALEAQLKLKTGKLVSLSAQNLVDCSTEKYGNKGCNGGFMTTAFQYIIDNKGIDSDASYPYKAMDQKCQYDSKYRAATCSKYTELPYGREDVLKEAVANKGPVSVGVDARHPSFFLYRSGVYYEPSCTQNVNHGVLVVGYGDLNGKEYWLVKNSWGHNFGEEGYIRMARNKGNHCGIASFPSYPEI

| Structure (SMILES) | inhibition (Cathepsin B [1]) | inhibition [2] | Ki (Cathepsin F [3]) [µM] | Ki (Cathepsin K [4]) [µM] | inhibition (Procathepsin L [5]) | Ki (Cathepsin S [6]) [µM] | Ki (Cathepsin B [7]) [µM] | Ki (Procathepsin L [8]) [µM] | Ki (Procathepsin L [9]) [µM] | Ki (Cathepsin F [10]) [µM] | Ki (Cathepsin S [11]) [µM] | Ki (Cathepsin B [12]) [µM] | Ki (Cathepsin K [13]) [µM] |
| --- | --- | --- | --- | --- | --- | --- | --- | --- | --- | --- | --- | --- | --- |
| CC(C)CS(=O)(=O)C[C@H](NC(=O)c1ccccc1)C(=O)N(C)N(C)C#N | tde | tde | 0.021 | 0.00066 | tde | 0.00055 | 0.0058 | 0.015 | – | – | – | – | – |
| CC(C)CS(=O)(=O)CC(NC(=O)c1ccccc1)C(=O)NCC#N (racemic) | – | – | – | – | – | – | – | – | > 40 | > 40 | 0.04 | 40 | > 40 |
| CC(C)CS(=O)(=O)CC(NC(=O)c1cccs1)C(=O)NCC#N (racemic) | – | – | – | – | – | – | – | – | > 40 | > 40 | 0.045 | 24 | > 40 |
| CC(C)CS(=O)(=O)CC(NC(=O)c1cc2ccccc2s1)C(=O)NCC#N (racemic) | – | – | – | – | – | – | – | – | > 4 | > 4 | 0.089 | 6.8 | > 4 |
| CC(C)CS(=O)(=O)CC(NC(=O)c1cc2ccsc2s1)C(=O)NCC#N (racemic) | – | – | – | – | – | – | – | – | > 4 | > 4 | 0.1 | 7.2 | > 4 |

Continued, values first:

| inhibition (Cathepsin B [1]) | inhibition [2] | Ki (Cathepsin F [3]) [µM] | Ki (Cathepsin K [4]) [µM] | inhibition (Procathepsin L [5]) | Ki (Cathepsin S [6]) [µM] | Ki (Cathepsin B [7]) [µM] | Ki (Procathepsin L [8]) [µM] | Ki (Procathepsin L [9]) [µM] | Ki (Cathepsin F [10]) [µM] | Ki (Cathepsin S [11]) [µM] | Ki (Cathepsin B [12]) [µM] | Ki (Cathepsin K [13]) [µM] | Structure (SMILES) |
| --- | --- | --- | --- | --- | --- | --- | --- | --- | --- | --- | --- | --- | --- |
| – | – | – | – | – | – | – | – | 37 | > 40 | 0.033 | 24 | > 40 | CC(C)CS(=O)(=O)C[C@H](NC(=O)c1ccccc1)C(=O)NCC#N |
| – | – | – | – | – | – | – | – | > 4 | > 4 | 0.061 | 5.1 | > 4 | CC(C)CS(=O)(=O)CC(NC(=O)c1ccc(-c2ccccc2)s1)C(=O)NCC#N (racemic) |
| – | – | – | – | – | – | – | – | > 4 | > 4 | 0.06 | 6.4 | > 4 | CC(C)CS(=O)(=O)CC(NC(=O)c1cc(-c2ccccc2)cs1)C(=O)NCC#N (racemic) |
| – | – | – | – | – | – | – | – | > 4 | > 4 | 0.061 | 5.4 | > 4 | CC(C)CS(=O)(=O)CC(NC(=O)c1ccc(-c2ccsc2)s1)C(=O)NCC#N (racemic) |
| – | – | – | – | – | – | – | – | > 4 | > 4 | 0.076 | 34 | > 4 | CC(C)CS(=O)(=O)CC(NC(=O)c1ccc(-c2nnn[nH]2)s1)C(=O)NCC#N (racemic) |
| – | – | – | – | – | – | – | – | > 4 | > 4 | 0.2 | 3.9 | > 4 | CC(C)CS(=O)(=O)CC(NC(=O)c1ccc(-c2cccs2)cc1)C(=O)NCC#N (racemic) |
| – | – | – | – | – | – | – | – | > 4 | 3.2 | 0.094 | 3.4 | 1.1 | CC(C)CS(=O)(=O)CC(NC(=O)c1ccc(-c2cccs2)s1)C(=O)NCC#N (racemic) |
